In brackets after ≈: the same amount, converted by molar mass. Activity calls are given as the source filed them. The rule behind the calls is not given here.
system: Staphylococcus aureus; assay: Antimicrobial activity against Staphylococcus aureus at 1.25 ug/mL by agar diffusion method; type: functional; conditions: read-out: IZ

Row | Structure (SMILES) | zone of inhibition at 1.25 µg/mL
1 | O=C1/C(=N/Nc2cccc([N+](=O)[O-])c2)CCCc2ccccc21 | 0 mm

system: Pseudomonas aeruginosa; assay: Antimicrobial activity against Pseudomonas aeruginosa at 5 ug/mL by agar diffusion method; type: functional; conditions: read-out: IZ

Row | Structure (SMILES) | zone of inhibition at 5 µg/mL
2 | O=C1/C(=N/Nc2cccc([N+](=O)[O-])c2)CCCc2ccccc21 | 0 mm

system: Escherichia coli; assay: Antimicrobial activity against Escherichia coli at 1.25 ug/mL by agar diffusion method; type: functional; conditions: read-out: IZ

Row | Structure (SMILES) | zone of inhibition at 1.25 µg/mL
3 | O=C1/C(=N/Nc2cccc([N+](=O)[O-])c2)CCCc2ccccc21 | 0 mm

system: Staphylococcus aureus; assay: Antimicrobial activity against Staphylococcus aureus at 5 ug/mL by agar diffusion method; type: functional; conditions: read-out: IZ

Row | Structure (SMILES) | zone of inhibition at 5 µg/mL
4 | O=C1/C(=N/Nc2cccc([N+](=O)[O-])c2)CCCc2ccccc21 | 10 mm

system: Measles morbillivirus; assay: Antiviral activity against Measles virus infected in intracranially dosed hamster assessed as inhibition of subacute sclerosing panencephalitis; type: functional; conditions: not given
Outline: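 Hamsters under ether anesthesia injected intracranially, into the subarachnoid space at 2 mm depth, at 5, 10 and 20 mg/kg/day for 10 days. Four animals per group sacrificed on days 1–20. Brains homogenized in PBS and centrifuged, supernatant deproteinized with ethanol, then MIC in brain tissue determined by HPLC and bioassay.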

Row | MIC | Structure (SMILES)
5 | 6.11 µg/mL (≈ 19.8 µM) | O=C1/C(=N/Nc2cccc([N+](=O)[O-])c2)CCCc2ccccc21

system: Penicillium italicum; assay: Antimicrobial activity against Penicillium italicum at 5 ug/mL by agar diffusion method; type: functional; conditions: read-out: IZ

Row | Structure (SMILES) | zone of inhibition at 5 µg/mL
6 | O=C1/C(=N/Nc2cccc([N+](=O)[O-])c2)CCCc2ccccc21 | 0 mm

system: Candida albicans; assay: Antimicrobial activity against Candida albicans at 5 ug/mL by agar diffusion method; type: functional; conditions: read-out: IZ

Row | Structure (SMILES) | zone of inhibition at 5 µg/mL
7 | O=C1/C(=N/Nc2cccc([N+](=O)[O-])c2)CCCc2ccccc21 | 15 mm

system: Staphylococcus aureus; assay: Antimicrobial activity against Staphylococcus aureus at 2.5 ug/mL by agar diffusion method; type: functional; conditions: read-out: IZ

Row | Structure (SMILES) | zone of inhibition at 2.5 µg/mL
8 | O=C1/C(=N/Nc2cccc([N+](=O)[O-])c2)CCCc2ccccc21 | 6 mm

system: Syncephalastrum racemosum; assay: Antimicrobial activity against Syncephalastrum racemosum at 1.25 ug/mL by agar diffusion method; type: functional; conditions: read-out: IZ

Row | Structure (SMILES) | zone of inhibition at 1.25 µg/mL
9 | O=C1/C(=N/Nc2cccc([N+](=O)[O-])c2)CCCc2ccccc21 | 9 mm

molecular target: T1, DNA topoisomerase 1 (Homo sapiens) (UniProt P11387); assay: Inhibition of topoisomerase 1 relative to etoposide; conditions: not given
T1 sequence (whole entry): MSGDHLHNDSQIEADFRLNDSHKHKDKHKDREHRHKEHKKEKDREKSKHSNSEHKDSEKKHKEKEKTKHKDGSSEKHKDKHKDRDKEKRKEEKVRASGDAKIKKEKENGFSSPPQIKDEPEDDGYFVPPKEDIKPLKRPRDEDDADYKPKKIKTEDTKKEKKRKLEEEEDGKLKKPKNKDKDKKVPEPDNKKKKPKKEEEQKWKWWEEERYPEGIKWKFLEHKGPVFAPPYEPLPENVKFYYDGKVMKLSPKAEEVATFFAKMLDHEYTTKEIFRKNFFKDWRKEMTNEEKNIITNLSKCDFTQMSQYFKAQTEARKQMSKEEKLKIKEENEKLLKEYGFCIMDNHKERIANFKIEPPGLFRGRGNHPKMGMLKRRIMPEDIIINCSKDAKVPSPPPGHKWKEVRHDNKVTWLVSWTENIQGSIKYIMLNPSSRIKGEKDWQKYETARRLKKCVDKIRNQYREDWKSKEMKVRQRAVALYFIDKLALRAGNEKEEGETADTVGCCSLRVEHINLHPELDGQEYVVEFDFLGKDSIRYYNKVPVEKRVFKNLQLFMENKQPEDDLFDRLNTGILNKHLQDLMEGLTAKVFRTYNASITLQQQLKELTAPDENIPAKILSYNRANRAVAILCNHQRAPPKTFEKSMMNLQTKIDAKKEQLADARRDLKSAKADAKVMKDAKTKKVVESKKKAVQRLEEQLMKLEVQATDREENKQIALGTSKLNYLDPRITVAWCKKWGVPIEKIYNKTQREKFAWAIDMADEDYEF

Row | Ratio | Structure (SMILES)
10 | 4.5 | O=C1/C(=N/Nc2cccc([N+](=O)[O-])c2)CCCc2ccccc21

system: Syncephalastrum racemosum; assay: Antimicrobial activity against Syncephalastrum racemosum at 2.5 ug/mL by agar diffusion method; type: functional; conditions: read-out: IZ

Row | Structure (SMILES) | zone of inhibition at 2.5 µg/mL
11 | O=C1/C(=N/Nc2cccc([N+](=O)[O-])c2)CCCc2ccccc21 | 12 mm

system: Radical scavenging activity; assay: Antioxidant activity assessed as DPPH free radical scavenging activity by measuring reduction in DPPH absorbance by ELISA relative to untreated control; type: functional; set-up: concentration or dose not given beside the values; conditions: not given
Outline: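 Test compounds dissolved in DMSO, ascorbic acid standard in water, both serially diluted. 10 µl sample added to 90 µl of 100 µM DPPH in methanol and kept in the dark at 37 °C for 30 min. Absorbance read at 515 nm. Blank is DMSO plus DPPH. % reduction = (A_B − A_A)/A_B × 100. Run in triplicate.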

Row | Structure (SMILES) | Activity
12 | O=C1/C(=N/Nc2cccc([N+](=O)[O-])c2)CCCc2ccccc21 | 81.1%

system: Penicillium italicum; assay: Antimicrobial activity against Penicillium italicum at 2.5 ug/mL by agar diffusion method; type: functional; conditions: read-out: IZ

Row | Structure (SMILES) | zone of inhibition at 2.5 µg/mL
13 | O=C1/C(=N/Nc2cccc([N+](=O)[O-])c2)CCCc2ccccc21 | 0 mm

system: Candida albicans; assay: Antimicrobial activity against Candida albicans at 2.5 ug/mL by agar diffusion method; type: functional; conditions: read-out: IZ

Row | Structure (SMILES) | zone of inhibition at 2.5 µg/mL
14 | O=C1/C(=N/Nc2cccc([N+](=O)[O-])c2)CCCc2ccccc21 | 8 mm

system: Hepatitis C virus; assay: Antiviral activity against HCV by cell based replicon assay; type: functional, Hepacivirus hominis; conditions: not given
Outline: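 HCV replicon cells plated at 1×10^4 per well. Next day incubated at 37 °C with serially diluted compound in DMEM with 2% FBS and 0.5% DMSO. HCV RNA copy number measured by quantitative RT-PCR on total cellular RNA. Each point is the average of five replicates. Cytotoxicity measured by MTS in parallel.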

Row | MIC | Structure (SMILES)
15 | 1.04 µg/mL (≈ 3.37 µM) | O=C1/C(=N/Nc2cccc([N+](=O)[O-])c2)CCCc2ccccc21

system: Bacillus subtilis; assay: Antimicrobial activity against Bacillus subtilis at 1.25 ug/mL by agar diffusion method; type: functional; conditions: read-out: IZ

Row | Structure (SMILES) | zone of inhibition at 1.25 µg/mL
16 | O=C1/C(=N/Nc2cccc([N+](=O)[O-])c2)CCCc2ccccc21 | 8 mm

system: not listed separately; assay: Antioxidant activity assessed as inhibition of peroxynitrite-mediated 3-nitrotyrosine formation by HPLC; type: functional; conditions: not given
Outline: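 Tyrosine and peroxynitrite, each 100 µM, reacted with compound at 0–300 µM in 100 mM phosphate buffer pH 7.4 at 37 °C for 15 min. Peroxynitrite made from acidified H2O2 plus KNO2, quenched with NaOH, and kept on ice no longer than 30 min before use.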

Row | IC50 | Structure (SMILES)
17 | 56 µM | O=C1/C(=N/Nc2cccc([N+](=O)[O-])c2)CCCc2ccccc21

system: Penicillium italicum; assay: Antimicrobial activity against Penicillium italicum at 1.25 ug/mL by agar diffusion method; type: functional; conditions: read-out: IZ

Row | Structure (SMILES) | zone of inhibition at 1.25 µg/mL
18 | O=C1/C(=N/Nc2cccc([N+](=O)[O-])c2)CCCc2ccccc21 | 0 mm

system: Aspergillus fumigatus; assay: Antimicrobial activity against Aspergillus fumigatus at 5 ug/mL by agar diffusion method; type: functional; conditions: read-out: IZ

Row | Structure (SMILES) | zone of inhibition at 5 µg/mL
19 | O=C1/C(=N/Nc2cccc([N+](=O)[O-])c2)CCCc2ccccc21 | 20 mm

system: Aspergillus fumigatus; assay: Antimicrobial activity against Aspergillus fumigatus at 2.5 ug/mL by agar diffusion method; type: functional; conditions: read-out: IZ

Row | Structure (SMILES) | zone of inhibition at 2.5 µg/mL
20 | O=C1/C(=N/Nc2cccc([N+](=O)[O-])c2)CCCc2ccccc21 | 11 mm

system: Escherichia coli; assay: Antimicrobial activity against Escherichia coli at 5 ug/mL by agar diffusion method; type: functional; conditions: read-out: IZ

Row | Structure (SMILES) | zone of inhibition at 5 µg/mL
21 | O=C1/C(=N/Nc2cccc([N+](=O)[O-])c2)CCCc2ccccc21 | 12 mm

system: Aspergillus fumigatus; assay: Antimicrobial activity against Aspergillus fumigatus at 1.25 ug/mL by agar diffusion method; type: functional; conditions: read-out: IZ

Row | Structure (SMILES) | zone of inhibition at 1.25 µg/mL
22 | O=C1/C(=N/Nc2cccc([N+](=O)[O-])c2)CCCc2ccccc21 | 8 mm

molecular target: DNA topoisomerase 2-alpha (Mus musculus) (UniProt Q01320); assay: Inhibition of topoisomerase 2 from mouse P388 cells assessed as relaxation of pBR322 DNA by agarose gel electrophoresis relative to etoposide; type: cell-based; conditions: not given
Outline: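 Topoisomerase II purified from P388 cells. One unit relaxes 0.125 µg supercoiled pBR322 DNA, incubated with or without inhibitor at 30 °C for 1 h in 50 mM Tris-HCl pH 8.0, 100 mM KCl, 10 mM MgCl2, 0.5 mM DTT, 1 mM ATP and 30 µg/ml BSA. Products run on 0.7% agarose in TBE, stained with ethidium bromide and imaged under UV.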

Chain of DNA topoisomerase 2-alpha (Mus musculus) (Q01320 whole entry): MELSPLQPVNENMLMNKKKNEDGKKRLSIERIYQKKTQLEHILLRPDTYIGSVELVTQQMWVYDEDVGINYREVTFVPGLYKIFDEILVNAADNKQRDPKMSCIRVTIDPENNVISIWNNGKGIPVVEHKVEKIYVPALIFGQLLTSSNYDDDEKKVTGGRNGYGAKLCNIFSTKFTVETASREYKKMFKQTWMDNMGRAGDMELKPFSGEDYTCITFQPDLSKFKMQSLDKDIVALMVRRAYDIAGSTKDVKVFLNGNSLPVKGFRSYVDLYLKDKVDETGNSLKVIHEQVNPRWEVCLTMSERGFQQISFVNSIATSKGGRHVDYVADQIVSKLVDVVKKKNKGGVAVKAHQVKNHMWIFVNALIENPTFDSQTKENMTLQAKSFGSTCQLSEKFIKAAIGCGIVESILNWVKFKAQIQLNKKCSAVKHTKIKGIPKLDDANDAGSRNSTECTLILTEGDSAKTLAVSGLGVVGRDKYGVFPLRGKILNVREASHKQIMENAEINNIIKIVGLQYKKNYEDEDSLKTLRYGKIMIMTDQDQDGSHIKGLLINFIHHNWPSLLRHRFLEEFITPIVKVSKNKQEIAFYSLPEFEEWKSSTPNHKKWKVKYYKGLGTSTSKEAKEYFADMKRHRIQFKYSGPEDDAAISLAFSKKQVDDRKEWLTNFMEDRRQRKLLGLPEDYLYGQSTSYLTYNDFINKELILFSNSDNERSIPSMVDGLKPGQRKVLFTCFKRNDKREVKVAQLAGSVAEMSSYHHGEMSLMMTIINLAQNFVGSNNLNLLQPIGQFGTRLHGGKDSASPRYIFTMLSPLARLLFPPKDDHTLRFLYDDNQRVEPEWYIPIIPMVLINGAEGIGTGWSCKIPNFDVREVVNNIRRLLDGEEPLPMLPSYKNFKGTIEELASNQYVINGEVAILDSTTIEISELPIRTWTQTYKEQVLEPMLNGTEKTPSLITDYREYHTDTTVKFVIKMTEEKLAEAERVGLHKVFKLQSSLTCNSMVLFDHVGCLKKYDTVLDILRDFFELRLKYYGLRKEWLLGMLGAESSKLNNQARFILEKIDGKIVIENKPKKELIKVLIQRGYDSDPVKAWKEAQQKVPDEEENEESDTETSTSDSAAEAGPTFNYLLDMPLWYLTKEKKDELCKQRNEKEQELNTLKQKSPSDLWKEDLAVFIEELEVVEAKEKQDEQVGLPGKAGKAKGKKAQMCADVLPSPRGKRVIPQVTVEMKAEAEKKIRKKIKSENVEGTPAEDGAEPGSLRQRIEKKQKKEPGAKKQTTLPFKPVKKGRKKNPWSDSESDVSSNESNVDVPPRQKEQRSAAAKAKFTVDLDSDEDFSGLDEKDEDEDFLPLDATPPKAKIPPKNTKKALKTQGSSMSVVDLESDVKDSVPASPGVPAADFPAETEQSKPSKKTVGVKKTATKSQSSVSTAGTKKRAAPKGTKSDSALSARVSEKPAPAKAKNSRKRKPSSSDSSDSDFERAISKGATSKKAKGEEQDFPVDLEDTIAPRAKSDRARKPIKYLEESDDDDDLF

Row | Ratio | Structure (SMILES)
23 | 4.53 | O=C1/C(=N/Nc2cccc([N+](=O)[O-])c2)CCCc2ccccc21

system: Candida albicans; assay: Antimicrobial activity against Candida albicans at 1.25 ug/mL by agar diffusion method; type: functional; conditions: read-out: IZ

Row | Structure (SMILES) | zone of inhibition at 1.25 µg/mL
24 | O=C1/C(=N/Nc2cccc([N+](=O)[O-])c2)CCCc2ccccc21 | 5 mm

system: Bacillus subtilis; assay: Antimicrobial activity against Bacillus subtilis at 2.5 ug/mL by agar diffusion method; type: functional; conditions: read-out: IZ

Row | Structure (SMILES) | zone of inhibition at 2.5 µg/mL
25 | O=C1/C(=N/Nc2cccc([N+](=O)[O-])c2)CCCc2ccccc21 | 13 mm

system: Escherichia coli; assay: Antimicrobial activity against Escherichia coli at 2.5 ug/mL by agar diffusion method; type: functional; conditions: read-out: IZ

Row | Structure (SMILES) | zone of inhibition at 2.5 µg/mL
26 | O=C1/C(=N/Nc2cccc([N+](=O)[O-])c2)CCCc2ccccc21 | 5 mm

system: Pseudomonas aeruginosa; assay: Antimicrobial activity against Pseudomonas aeruginosa at 1.25 ug/mL by agar diffusion method; type: functional; conditions: read-out: IZ

Row | Structure (SMILES) | zone of inhibition at 1.25 µg/mL
27 | O=C1/C(=N/Nc2cccc([N+](=O)[O-])c2)CCCc2ccccc21 | 0 mm

system: Syncephalastrum racemosum; assay: Antimicrobial activity against Syncephalastrum racemosum at 5 ug/mL by agar diffusion method; type: functional; conditions: read-out: IZ

Row | Structure (SMILES) | zone of inhibition at 5 µg/mL
28 | O=C1/C(=N/Nc2cccc([N+](=O)[O-])c2)CCCc2ccccc21 | 19 mm

system: Pseudomonas aeruginosa; assay: Antimicrobial activity against Pseudomonas aeruginosa at 2.5 ug/mL by agar diffusion method; type: functional; conditions: read-out: IZ

Row | Structure (SMILES) | zone of inhibition at 2.5 µg/mL
29 | O=C1/C(=N/Nc2cccc([N+](=O)[O-])c2)CCCc2ccccc21 | 0 mm

system: Bacillus subtilis; assay: Antimicrobial activity against Bacillus subtilis at 5 ug/mL by agar diffusion method; type: functional; conditions: read-out: IZ

Row | Structure (SMILES) | zone of inhibition at 5 µg/mL
30 | O=C1/C(=N/Nc2cccc([N+](=O)[O-])c2)CCCc2ccccc21 | 19 mm

system: MC-38; assay: Antitumor activity against mouse Colon 38 cells implanted in iv dosed C57BL/6 mouse administered as single dose; type: functional, organism-based; conditions: not given
Outline: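 Female C57BL/6 mice, 6 weeks old, given about 30 mg Colon 38 tumor tissue s.c. in the flank. Randomized into groups of n = 5 when tumors reached about 300 mm3 (day 1). Compound in 5% glucose given as a single iv tail-vein dose on day 1; controls received 5% glucose. Tumor volume = (length × width²)/2 and body weight tracked.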

Row | Structure (SMILES) | Activity
31 | O=C1/C(=N/Nc2cccc([N+](=O)[O-])c2)CCCc2ccccc21 | Active
